One may read the inhibition as the change of the read-out against control, counted positive when it falls. By CC50 is commonly meant the concentration at which the toxic effect on the cells reaches its halfway point. What is called IC50 is the concentration that inhibits the measured activity by half.

The values below come from ChEMBL document CHEMBL1681787, “Synthesis and anti-HSV-1 activity of new 1,2,3-triazole derivatives” (Bioorg Med Chem, 2011).

Data set [1] in a line: Selectivity index, ratio of CC50 for african green monkey vero cells to IC50 for Herpes simplex viruses 1. In kind it is functional. Put shortly: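 Selectivity index computed as CC50 (XTT assay in Vero cells, 72 h) divided by IC50 (plaque number reduction against HSV-1 in Vero cells).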
Data set [2] relates to Human alphaherpesvirus 1. Briefly: Antiviral activity against Herpes simplex viruses 1 infected in vero cells assessed as inhibition of viral replication at 50 uM after 72 hrs by XTT assay. Particulars: Human alphaherpesvirus 1, Vero. In kind it is functional. Put shortly:
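Vero monolayers (10⁴ cells/well) infected with HSV-1 at 100 CCID50/well for 1 h. Inoculum removed, cells washed, medium with 50 µM compound added; acyclovir 50 µM as control. After 72 h XTT/PMS added to measure protection from virus-induced cytopathic effect. Means of triplicate experiments.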
In general terms: Formazan colour is commonly taken as a measure of viable cells.

Data set [3] is described as follows: Cytotoxicity against african green monkey Vero cells after 72 hrs by XTT assay. In kind it is cell-based. Particulars: chlorocebus sabaeus. In outline:
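Vero cells (10⁴ cells/well; DMEM, 5% FBS, 37 °C, 5% CO2) exposed to a range of compound concentrations for 72 h. XTT (2.5 mg/mL final) added with PMS 32 µg/mL, 4 h incubation, absorbance read at 492 nm with 620 nm reference. CC50 obtained by linear regression of dose-response curves; acyclovir included.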

Data set [4] deals with Human alphaherpesvirus 1. Briefly: Antiviral activity against 5 MOI Herpes simplex viruses 1 infected in vero cells after 24 hrs by viral plaque number reduction assay. In kind it is functional, organism-based. Particulars: Human alphaherpesvirus 1, Vero. Put shortly:
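Vero cells in 6-well plates infected with HSV-1 at MOI 5 for 1 h at 37 °C, then treated with test compounds. After 24 h infected cells lysed, supernatant harvested and titred by plaque assay. IC50 = concentration inhibiting 50% of plaque formation versus untreated controls. Acyclovir positive control. Triplicate independent experiments.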

Regarding `Cc1c(C(=O)NNS(=O)(=O)c2ccccc2)nnn1Nc1ccccc1`, the “Ratio CC50/IC50” value in data set [1] was found to be 80. Further, the inhibition at 50 µM with Human alphaherpesvirus 1 [2] came out at 79%. Also, the midpoint of cytotoxicity in data set [3], the CC50 at 72 h, lay at 1510 µM. In the data set with Human alphaherpesvirus 1 [4], this molecule displayed an IC50 of 19 µM.
In the same order, the values of `Cc1ccc(S(=O)(=O)NNC(=O)c2nnn(Nc3ccc(F)cc3)c2C)cc1` are 974, 88%, 1270 µM and 1.3 µM.
For `Cc1ccc(S(=O)(=O)NNC(=O)c2nnn(Nc3ccc(Br)cc3)c2C)cc1`, the inhibition at 50 µM in the data set with Human alphaherpesvirus 1 [2] worked out at 69%.
On the same count and under the same terms, the same measure for `Cc1ccc(S(=O)(=O)NNC(=O)c2nnn(Nc3ccccc3)c2C)cc1`: 37%; for `COc1ccc(S(=O)(=O)NNC(=O)c2nnn(Nc3ccccc3)c2C)cc1`: 54%.
In the case of `Cc1c(C(=O)NNS(=O)(=O)c2ccccc2)nnn1Nc1ccc(Cl)cc1`, in the data set with Human alphaherpesvirus 1 [2], the inhibition at 50 µM stood at 57%.
On to `COc1ccc(S(=O)(=O)NNC(=O)c2nnn(Nc3ccc(Br)cc3)c2C)cc1`, for which, in data set [1], the “Ratio CC50/IC50” value is 26. Also, the inhibition at 50 µM in the data set with Human alphaherpesvirus 1 [2] worked out at 77%. Besides, in data set [3], the CC50 at 72 h was 971 µM. Further, in the data set on Human alphaherpesvirus 1 [4], 37 µM corresponded to half-maximal inhibition (IC50).
The corresponding values for `Cc1c(C(=O)NNS(=O)(=O)c2ccccc2)nnn1Nc1cc(Cl)ccc1Cl` are 932, 71%, 1170 µM and 1.26 µM.
In the case of `Nc1nc2c(ncn2COCCO)c(=O)[nH]1` [ACYCLOVIR], the “Ratio CC50/IC50” value in data set [1] was found to be 869. Besides, in the data set with Human alphaherpesvirus 1 [2], the inhibition at 50 µM amounted to 95%. In data set [3], this molecule returned a CC50 at 72 h of 860 µM. In the data set on Human alphaherpesvirus 1 [4], half-maximal inhibition (IC50) required 0.99 µM.
As to `Cc1c(C(=O)NNS(=O)(=O)c2ccccc2)nnn1Nc1ccc(Br)cc1`, the inhibition at 50 µM with Human alphaherpesvirus 1 [2] came out at 31%.
